Results on 18 compounds are retold here after ChEMBL document CHEMBL1152351, “Synthesis of a series of novel dihydroartemisinin derivatives containing a substituted chalcone with greater cytotoxic effects in leukemia cells” (Bioorg Med Chem Lett, 2009).

Assay [1] deals with HL-60. Put plainly: Cytotoxicity against human HL60 cells after 72 hrs by trypan blue exclusion assay. The class given is functional, cell-based. Particulars: HL-60, 72 h. In short, it runs like this: (§1)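 HL-60 cells treated 72 h, then counted with trypan blue exclusion. IG50 is the concentration giving 50% inhibition of proliferation. IC50 is the concentration giving 50% loss of viability.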

For assay [2], the system named is HL-60. The assay can be described thus: Growth inhibition of human HL60 cells at 1 uM after 72 hrs by trypan blue exclusion assay. The class given is functional, cell-based.
In assay [3] the test system is HL-60. Put plainly: Inhibition of human HL60 cell proliferation after 72 hrs by trypan blue exclusion assay. The class given is functional. In short, it runs like this:
as §1

For assay [4], the system named is P388. Put plainly: Growth inhibition of mouse P388 cells after 72 hrs by trypan blue exclusion assay. In kind it is functional.
The subject of assay [5] is HL-60. Put plainly: Induction of apoptosis in human HL60 cells assessed as DNA fragmentation at 0.8 uM after 24 hrs using ethidium bromide staining by DNA gel electrophoresis. The class given is functional, cell-based. The method, boiled down: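 HL-60 cells exposed 24 h. DNA resolved by gel electrophoresis and the fragmented DNA visualized by ethidium bromide staining.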

The test system of assay [6] is P388. The assay can be described thus: Growth inhibition of adriamycin-resistant mouse P388 cells after 72 hrs by trypan blue exclusion assay. The class given is functional.
The subject of assay [7] is HL-60. Put plainly: Induction of apoptosis in human HL60 cells assessed as occurrence of nuclear shrinkage, blebbing and apoptotic bodies at 0.2 uM after 24 hrs by acridine orange and ethidium bromide staining. In kind it is functional. The method, boiled down:
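HL-60 cells exposed 12 h and 24 h, stained with acridine orange and ethidium bromide, and viewed by fluorescence microscopy. Cells showing nuclear shrinkage, blebbing or apoptotic bodies were scored apoptotic. Percentage taken from 300 cells counted. Mean ± SD of three independent experiments.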

The test system of assay [8] is HL-60. Put plainly: Cell cycle arrest in human HL60 cells assessed as accumulation at subG1 phase at 0.8 uM after 24 hrs using propidium iodide staining by flow cytometry. In kind it is functional. In short, it runs like this:
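HL-60 cells exposed 24 h; propidium iodide staining, then flow cytometry. The subG1 population is scored as apoptotic cells. Mean ± SD from three independent experiments.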
On the technique in general: In flow cytometry, cells or beads pass a laser one at a time.

The test system of assay [9] is HL-60. Put plainly: Induction of apoptosis in human HL60 cells assessed as occurrence of nuclear shrinkage, blebbing and apoptotic bodies at 2 uM after 24 hrs by acridine orange and ethidium bromide staining. The class given is functional, cell-based. The method, boiled down:
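HL-60 cells treated 12 h and 24 h; stained with acridine orange and ethidium bromide, fluorescence microscopy; cells with nuclear shrinkage, blebbing or apoptotic bodies counted as apoptotic among 300 cells observed; percentage calculated. Three independent experiments, mean ± SD.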

The test system of assay [10] is HL-60. The assay can be described thus: Cell cycle arrest in human HL60 cells assessed as accumulation at subG1 phase at 4 uM after 24 hrs using propidium iodide staining by flow cytometry. The class given is functional, cell-based. In short, it runs like this: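 HL-60 cells exposed 24 h; propidium iodide staining, flow cytometry; apoptotic cells scored as sub-G1 fraction. Three independent experiments, mean ± SD.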

Assay [11] has as its system HL-60. Put plainly: Induction of apoptosis in human HL60 cells assessed as DNA fragmentation at 4 uM after 24 hrs using ethidium bromide staining by DNA gel electrophoresis. In kind it is functional, cell-based. In short, it runs like this: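 HL-60 cells treated 24 h; DNA fragmentation resolved by DNA gel electrophoresis and visualized after ethidium bromide staining.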

Each structure is given as a SMILES string. Active and inactive are the calls of the source. The rule behind the calls is not given here.

As a reminder, the IC50 is the concentration that gives 50% inhibition. A lower IC50 goes with greater potency in that assay. In [1], `C[C@H]1[C@H](OC(=O)COc2ccc(C(=O)/C=C/c3ccc(Cl)cc3)cc2)O[C@@H]2O[C@]3(C)CC[C@H]4[C@H](C)CC[C@@H]1[C@@]24OO3` had an IC50 of 537 nM. The “growth inhibition (GI)” value in assay [2] is “inactive”. This compound yielded an IG50 in assay [3] of 0.276 µM.

On to `COc1ccc(/C=C/C(=O)c2ccc(OCCO[C@H]3O[C@@H]4O[C@]5(C)CC[C@H]6[C@H](C)CC[C@@H]([C@H]3C)[C@@]46OO5)cc2)cc1`, for which the IC50 in assay [1] is 147 nM. The “growth inhibition (GI)” value in assay [2] was “inactive”. For the same compound, the IG50 in assay [3] is 0.214 µM.

Regarding `C[C@H]1[C@@H](OCCOc2ccc(C(=O)/C=C/c3ccccc3Cl)cc2)O[C@@H]2O[C@]3(C)CC[C@H]4[C@H](C)CC[C@@H]1[C@@]24OO3`, the half-inhibitory concentration (IC50) in assay [1] amounted to 136 nM. The “growth inhibition (GI)” value in assay [2] is “inactive”. The same compound yielded an IG50 in assay [3] of 0.119 µM.

Turning to `CCOc1ccc(/C=C/C(=O)c2ccc(OCC(=O)O[C@@H]3O[C@@H]4O[C@]5(C)CC[C@H]6[C@H](C)CC[C@@H]([C@H]3C)[C@@]46OO5)cc2)cc1`, 734 nM corresponded to half-maximal inhibition in [1] (IC50). Further, the “growth inhibition (GI)” value in assay [2] was “inactive”. In addition, the IG50 in assay [3] stood at 0.286 µM.

`COc1cccc(/C=C/C(=O)c2ccc(OCCO[C@H]3O[C@@H]4C[C@]5(C)CC[C@H]6[C@H](C)CC[C@@H]([C@H]3C)[C@@]46OO5)cc2)c1OC` came in with an IC50 in assay [1] of 194 nM. Moreover, the “growth inhibition (GI)” value in assay [2] is “inactive”. The compound also yielded an IG50 in assay [3] of 0.079 µM.

Take `C[C@H]1[C@H](OC(=O)COc2ccc(C(=O)/C=C/c3ccc(Br)cc3)cc2)O[C@@H]2O[C@]3(C)CC[C@H]4[C@H](C)CC[C@@H]1[C@@]24OO3`: in assay [1], the midpoint of inhibition, the IC50, lay at 636 nM. In assay [2], the “growth inhibition (GI)” value was “inactive”. In assay [3], the IG50 is 0.314 µM.

On to `C[C@H]1[C@@H](OCCOc2ccc(C(=O)/C=C/c3ccc(Br)cc3)cc2)O[C@@H]2O[C@]3(C)CC[C@H]4[C@H](C)CC[C@@H]1[C@@]24OO3`, for which the Activity in assay [4] was found to be 0.098 µM; in assay [6], 0.155 µM; in assay [7], 50%; in [8], 80%. The compound further registered an IC50 in assay [1] of 80 nM. The outcome in [5] was Active. For the same compound, in assay [2], the “growth inhibition (GI)” value was “inactive”. The same compound had an IG50 in assay [3] of 0.04 µM.

Regarding `COc1ccccc1/C=C/C(=O)c1ccc(OCCO[C@H]2O[C@@H]3O[C@]4(C)CC[C@H]5[C@H](C)CC[C@@H]([C@H]2C)[C@@]35OO4)cc1`, in assay [1], half-maximal inhibition (IC50) required 134 nM. Further, the “growth inhibition (GI)” value in [2] was “inactive”. This compound also displayed an IG50 in assay [3] of 0.165 µM.

For the compound `COc1ccc(/C=C/C(=O)c2ccc(OCCO[C@H]3O[C@@H]4O[C@]5(C)CC[C@H]6[C@H](C)CC[C@@H]([C@H]3C)[C@@]46OO5)cc2)cc1OC`, it took 300 nM to reach half-maximal inhibition in assay [1] (IC50). For the same compound, the “growth inhibition (GI)” value in assay [2] was “inactive”. The compound further gave an IG50 in assay [3] of 0.09 µM.

For `C[C@H]1[C@@H](OCCOc2ccc(C(=O)/C=C/c3ccc4c(c3)OCO4)cc2)O[C@@H]2O[C@]3(C)CC[C@H]4[C@H](C)CC[C@@H]1[C@@]24OO3`, the IG50 in assay [4] was found to be 0.096 µM; in assay [6], 0.178 µM; in assay [3] it was 0.059 µM. For the same compound, in assay [1], the midpoint of inhibition, the IC50, lay at 89 nM. Moreover, the result in [5] was Active. The Activity in assay [7] amounted to 50%; in assay [8], 80%. In assay [2], the “growth inhibition (GI)” value was “inactive”.

Regarding `O=C(/C=C/c1ccccc1)c1ccccc1`, the “growth inhibition (GI)” value in assay [2] is “inactive”.

Turning to `COc1cccc2c1C(=O)c1c(O)c3c(c(O)c1C2=O)C[C@@](O)(C(=O)CO)C[C@@H]3O[C@H]1C[C@H](N)[C@H](O)[C@H](C)O1` [DOXORUBICIN], the IG50 came to 0.019 µM in assay [4] and 3.73 µM in assay [6].

On to `COc1ccc(/C=C/C(=O)c2ccc(OCC(=O)O[C@@H]3O[C@@H]4O[C@]5(C)CC[C@H]6[C@H](C)CC[C@@H]([C@H]3C)[C@@]46OO5)cc2)cc1`, for which the IC50 in assay [1] stood at 394 nM. Moreover, the “growth inhibition (GI)” value in [2] was “inactive”. Besides, in assay [3], the IG50 turned out to be 0.174 µM.

Consider `C[C@H]1[C@@H](OCCOc2ccc(C(=O)/C=C/c3ccccc3)cc2)O[C@@H]2O[C@]3(C)CC[C@H]4[C@H](C)CC[C@@H]1[C@@]24OO3`, for which, in assay [1], the IC50 was 193 nM. Also, the “growth inhibition (GI)” value in assay [2] is “inactive”. The same compound had an IG50 in assay [3] of 0.208 µM.

`CCOc1ccc(/C=C/C(=O)c2ccc(OCCO[C@H]3O[C@@H]4O[C@]5(C)CC[C@H]6[C@H](C)CC[C@@H]([C@H]3C)[C@@]46OO5)cc2)cc1`: in [1], the IC50 was determined as 110 nM. Besides, the “growth inhibition (GI)” value in assay [2] is “inactive”. The compound further displayed an IG50 in assay [3] of 0.121 µM.

As for `COc1cc(/C=C/C(=O)c2ccc(OCCO[C@H]3O[C@@H]4O[C@]5(C)CC[C@H]6[C@H](C)CC[C@@H]([C@H]3C)[C@@]46OO5)cc2)cc(OC)c1OC`, the IC50 in assay [1] worked out at 219 nM. The “growth inhibition (GI)” value in assay [2] is “inactive”. The compound also yielded an IG50 in assay [3] of 0.07 µM.

`C[C@H]1[C@@H](OCCOc2ccc(C(=O)/C=C/c3ccc(Cl)cc3)cc2)O[C@@H]2O[C@]3(C)CC[C@H]4[C@H](C)CC[C@@H]1[C@@]24OO3`: the IC50 in assay [1] amounted to 130 nM. Besides, the “growth inhibition (GI)” value in assay [2] is “inactive”. Besides, the IG50 in assay [3] is 0.106 µM.

For the compound `C[C@H]1[C@@H](O)O[C@@H]2O[C@@]3(C)CC[C@H]4[C@H](C)CC[C@@H]1[C@@]24OO3` [ARTENIMOL], the Activity in assay [4] amounted to 2.3 µM; in assay [6] it was 1.51 µM. In addition, the IC50 in assay [1] was determined as 2900 nM. Also, the outcome in assay [9], in [10] and in assay [11] was Active. In [3], this compound had an IG50 of 0.73 µM.
